Data set [1] is described as follows: Alkaline hydrolysis rate of the compound. Type of data set: ADME. The gist of the method: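 Alkaline hydrolysis rate constants measured at several pH values at 25 °C. Loss of the long-wavelength UV chromophore (λmax typically 300-345 nm) was followed by spectrophotometer.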
The target in data set [2] is T1, Neutrophil elastase (Homo sapiens) (UniProt P08246).
T1 sequence (whole entry): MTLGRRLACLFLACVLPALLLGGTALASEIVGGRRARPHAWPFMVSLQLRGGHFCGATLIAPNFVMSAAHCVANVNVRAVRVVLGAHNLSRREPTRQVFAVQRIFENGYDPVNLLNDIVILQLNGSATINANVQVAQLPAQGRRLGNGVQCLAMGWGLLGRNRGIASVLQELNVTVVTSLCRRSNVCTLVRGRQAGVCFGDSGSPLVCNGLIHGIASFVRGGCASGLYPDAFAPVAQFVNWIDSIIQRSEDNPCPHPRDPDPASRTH
As to the kind of experiment: Component acylation rate constant for interaction with human leukocyte elastase.

Data set [3] concerns the target T1, Neutrophil elastase (Homo sapiens). Put plainly: Component deacylation rate constant for interaction with human leukocyte elastase.
Data set [4] can be described thus: Partition coefficient (logD7.4). It counts as physicochemical. Particulars: octanol/water, pH 7.4.
Data set [5] addresses T2, Neutrophil elastase (Homo sapiens, UniProt P08246).
T2 sequence (P08246 whole entry): T1 sequence (whole entry)
As to the kind of experiment: Inhibition of human leukocyte elastase.

This note sets out measurements from ChEMBL document CHEMBL1125034, “Design and synthesis of 4H-3,1-benzoxazin-4-ones as potent alternate substrate inhibitors of human leukocyte elastase” (J Med Chem, 1990).

As for `CC(C)C[C@H](NC(=O)[C@@H]1CCCN1c1nc2ccccc2c(=O)o1)C(=O)NCC(N)=O`, the “Log kOH-” value in data set [1] was found to be 1.26. Also, the Log kon in data set [2] came out at 4.04. For the same molecule, the Log koff in data set [3] was -3.64. The same molecule had a pH-dependent lipophilicity (logD) in data set [4] of 0.8. In data set [5], the inhibition constant (Ki) is 20.9 nM.
The matching figures for `COC(=O)[C@@H](CC(C)C)Nc1nc2ccccc2c(=O)o1`: 1.32, 4.58, -2.85, 3.2 and 37.2 nM.
With `CCOC(=O)[C@H](C)Nc1nc2ccccc2c(=O)o1`, the “Log kOH-” value in data set [1] is 1.31. This molecule also had a Log kon in data set [2] of 3.41. In addition, in data set [3], the Log koff was -2.65. Moreover, the inhibitory constant (Ki) in data set [5] was 871 nM.
On to `Cc1cccc2nc(C(F)(F)F)oc(=O)c12`, for which the “Log kOH-” value in data set [1] is reported as 3.14. In data set [2], this molecule displayed a Log kon of 5.11. For the same molecule, in data set [3], the Log koff was -2.43. In data set [4], this molecule registered a pH-dependent lipophilicity (logD) of 2.9. The same molecule gave a Ki in data set [5] of 28.8 nM.
For the molecule `CCCCNc1nc2cccc(CC)c2c(=O)o1`, in data set [1], the “Log kOH-” value is on record as 0.38. The molecule further showed a Log kon in data set [2] of 5.11. The Log koff in data set [3] is -3.27. The molecule further showed a pH-dependent lipophilicity (logD) in data set [4] of 3.8.
In the case of `NC(=O)[C@H](Cc1ccccc1)NC(=O)[C@@H]1CCCN1c1nc2ccccc2c(=O)o1`, the “Log kOH-” value in data set [1] was determined as 1.23. This molecule registered a Log kon in data set [2] of 4.16. Besides, the Log koff in data set [3] is -3.27. In addition, the pH-dependent lipophilicity (logD) in data set [4] was 1.2. Besides, the Ki in data set [5] was 37.2 nM.
The matching figures for `O=c1oc(/C=C/c2ccccc2)nc2ccccc12`: 1.57, 2.59, -2.5, 3.9 and 8130 nM.
For `COC(=O)[C@H](Cc1ccc(O)cc1)Nc1nc2ccccc2c(=O)o1`, in data set [1], the “Log kOH-” value was found to be 1.28. Further, the Log kon in data set [2] turned out to be 3.28. In data set [3], the Log koff was -3.07. Also, the pH-dependent lipophilicity (logD) in data set [4] was found to be 0.3. Also, the affinity in data set [5], expressed as Ki, was 447 nM.
For `COc1cc(C)c2c(=O)oc(NC(C)C)nc2c1`, in data set [1], the “Log kOH-” value is given as -0.42. In addition, the Log kon in data set [2] worked out at 4.32. Also, in data set [3], the Log koff is -3.1. Further, in data set [5], the inhibition constant Ki was 38 nM.
Regarding `CC(C)CN(CC(C)C)c1nc2ccccc2c(=O)o1`, the “Log kOH-” value in data set [1] stood at 0.68. Besides, in data set [2], the Log kon amounted to 2.18. In addition, the Log koff in data set [3] was -3.01. The molecule also showed a Ki in data set [5] of 6460 nM.
Consider `CNc1nc2cccc(C)c2c(=O)o1`, for which, in data set [1], the “Log kOH-” value stood at 0.54. In data set [2], this molecule displayed a Log kon of 3.69. Also, the Log koff in data set [3] is -0.82. The logD in data set [4] is 2.3.
In the case of `CCCc1cc(N(C)C)cc2nc(NC(C)C)oc(=O)c12`, the “Log kOH-” value in data set [1] was -2. The same molecule yielded a Log kon in data set [2] of 2.81. Moreover, the Log koff in data set [3] is -3.74. Further, the inhibition constant (Ki) in data set [5] was 282 nM.
The matching figures for `CCCNC(=O)Nc1ccc2c(=O)oc(NC(C)C)nc2c1`: 0.39, 4.1, -1.77 and 1350 nM.
Taken in the same sequence, the figures for `COC(=O)C(CC(C)C)Nc1nc2ccccc2c(=O)o1` (stereo not given) were 1.32, 4.32, -2.86 and 66.1 nM.
For the molecule `COc1cc2nc(SCc3ccccc3)oc(=O)c2cc1OC`, the “Log kOH-” value in data set [1] was found to be 0.96. The molecule also yielded a Log kon in data set [2] of 3.76. Further, in data set [3], the Log koff is -1.91. In data set [5], affinity was put at a Ki of 2140 nM.
The matching figures for `CCOc1nc2cc(N(C)C)ccc2c(=O)o1`: -0.1, 3.46, -4.85 and 4.9 nM.
In the case of `CCCCNc1nc2cc(N)ccc2c(=O)o1`, in data set [1], the “Log kOH-” value is given as -0.44. In addition, in data set [2], the Log kon was 3.45. In data set [3], the Log koff is -2.74. The logD in data set [4] worked out at 1.7. The molecule further showed a Ki in data set [5] of 646 nM.
For the molecule `Cc1cc(N(C)C)cc2nc(NC(C)C)oc(=O)c12`, the “Log kOH-” value in data set [1] is reported as -1.61. The same molecule came in with a Log kon in data set [2] of 2.01. For the same molecule, the Log koff in data set [3] was -3.89. Further, the Ki in data set [5] was 1260 nM.
On to `O=c1oc(NCCc2ccccc2)nc2ccccc12`, for which the “Log kOH-” value in data set [1] was found to be 1.15. For the same molecule, the Log kon in data set [2] turned out to be 3.05. Further, the Log koff in data set [3] was -2.72. The molecule also had a logD in data set [4] of 3.2. The molecule also had an inhibition constant (Ki) in data set [5] of 1700 nM.
On to `CC(C)C[C@H](NC(=O)C1CCCN1c1nc2ccccc2c(=O)o1)C(N)=O` (stereo not given in full), for which the “Log kOH-” value in data set [1] is reported as 1.27. For the same molecule, in data set [2], the Log kon is 4.18. The Log koff in data set [3] was -3.49. This molecule also came in with a log distribution coefficient (logD) in data set [4] of 1. The molecule also gave a Ki in data set [5] of 21.4 nM.
On to `C/C=C/c1cccc2nc(OCC)oc(=O)c12`, for which the “Log kOH-” value in data set [1] worked out at 1.41. The molecule also registered a Log kon in data set [2] of 5.54. Further, the Log koff in data set [3] was -4.18. Further, affinity in data set [5] was put at a Ki of 0.191 nM.
Turning to `CC(C)Nc1nc2ccccc2c(=O)o1`, in data set [1], the “Log kOH-” value is on record as 1.21. This molecule also showed a Log kon in data set [2] of 4.77. Further, the Log koff in data set [3] was -2.51. Further, the logD in data set [4] stood at 2.4.
Regarding `CC(=O)NCc1nc2ccccc2c(=O)o1`, the “Log kOH-” value in data set [1] came to 1.86. This molecule showed a Log kon in data set [2] of 2.24. In addition, the Log koff in data set [3] was -2.88. In data set [5], this molecule showed an inhibition constant (Ki) of 7590 nM.
Taken in the same sequence, the figures for `CC(C)Nc1nc2cc(N(C)C)ccc2c(=O)o1` were -0.74, 3, -3.32 and 479 nM.
Regarding `COC(=O)[C@H](CC(C)C)Nc1nc2ccccc2c(=O)o1`, the “Log kOH-” value in data set [1] was 1.13. This molecule displayed a Log kon in data set [2] of 3.36. Moreover, the Log koff in data set [3] was -3.41. This molecule had a logD in data set [4] of 3.2. Also, the affinity in data set [5] corresponds to a Ki of 170 nM.
Regarding `CCSc1nc2cccc(C)c2c(=O)o1`, the “Log kOH-” value in data set [1] was 1.58. The molecule also returned a Log kon in data set [2] of 6.18. In addition, the Log koff in data set [3] was -2.85. In addition, the log distribution coefficient (logD) in data set [4] stood at 3.6. In data set [5], this molecule had a Ki of 0.933 nM.

The term logD denotes the decadic logarithm of the distribution of all forms, ionised or not, between an organic phase and buffer at a given pH. A high value points to a more lipophilic compound. One may read the Ki as the dissociation constant of the complex between target and ligand, obtained from inhibition or displacement.
